# Measurements from different studies.
# Each line is one published result; the experiments were not run side by side.
# CYP3A4: Cytochrome P450 3A4 (CYP3A4, Homo sapiens, UniProt P08684)
Structure (SMILES),tested on,assay,system,setting,measurement,result
COC(=O)C1CCN(C(=O)c2ccc(N(C)Cc3cnc4nc(N)nc(N)c4n3)cc2)CC1,CYP3A4,"enzyme activity, inhibitor, luciferase",,10 µM,inhibition,-17.4%
N[C@@H](Cc1ccccc1)C(=O)N1CCC(C(=O)N[C@H](C(=O)O)c2ccccc2)CC1,BHK-21,"cell growth or viability, MTT",,,CC50,> 100 µM
CCC[C@@](N)(CO)CCc1ccc(OCCCCCC(C)C)cc1,"Cytochrome P450 1A2 (CYP1A2, Homo sapiens, UniProt P05177)","enzyme activity, inhibitor",,,IC50,> 50 µM
CN[C@H](CC(C)C)C(=O)N[C@H]1C(=O)N[C@@H](CC(N)=O)C(=O)N[C@H]2C(=O)NC3C(=O)N[C@H](C(=O)N[C@H](C(=O)NCCC[N+](C)(C)C)c4cc(O)cc(O)c4-c4cc3ccc4O)[C@H](O)c3ccc(c(Cl)c3)Oc3cc2cc(c3OC2OC(CO)C(O)[C@H](O)[C@@H]2O[C@H]2CC(C)(NCc3ccc(-c4ccc(Cl)cc4)cc3)[C@H](O)[C@H](C)O2)Oc2ccc(cc2Cl)[C@H]1O (some centres unmarked),,,"mouse, plasma","intravenous, 50 mg/kg",Cmax,58900 ng/mL
CCS(=O)(=O)N1CC(CC#N)(n2cc(-c3ncnc4[nH]ccc34)cn2)C1,Vero,"cell growth or viability, resazurin",,,CC50,> 60 µM
NC(=O)C(NC(=O)C1CC(c2ccccc2)C1)c1ccccc1 (centres unmarked),BHK-21,"cell growth or viability, MTT",,,CC50,> 100 µM
Cc1cc(C)nc(Nc2ncc(C(=O)NCCc3c(C)[nH]c4ccccc34)cn2)c1,,metabolic stability,"cynomolgus monkey, liver microsomes",1 µM,microsomal CLint,99 µL/min/mg
O=C(Nc1ncc([N+](=O)[O-])s1)c1cccs1,BHK-21,"cell growth or viability, MTT",,,CC50,> 1 µM
CCCCCCCC(=O)N[C@@H](CCCCN)C(=O)N[C@@H](CCCCN)C(=O)N[C@@H](C)C(=O)N[C@@H](CC(C)C)C(=O)N[C@@H](CCCCN)C(=O)N[C@@H](CC(C)C)C(=O)N[C@@H](C)C(=O)N[C@@H](CCCCN)C(=O)N[C@@H](CCCCN)C(=O)N1CCC[C@H]1C(=O)N[C@@H](CC(C)C)C(=O)N[C@@H](CCCCN)C(=O)N[C@@H](CC(C)C)C(=O)N[C@@H](CC(C)C)C(=O)N[C@@H](CCCCN)C(N)=O,,,"female CD-1 mouse, blood","intravenous, 3 mg/kg, single dose",Cmax,1420 ng/mL
NCCc1ccccn1,CYP3A4,"enzyme activity, inhibitor",,,IC50,5000 µM
O=C(O)C(F)(F)C(F)(F)C(F)(F)C(F)(F)C(F)(F)C(F)(F)C(F)(F)F,"Solute carrier organic anion transporter family member 1B1 (SLCO1B1, Homo sapiens, UniProt Q9Y6L6)","transporter uptake, substrate",CHO,"1 min, pH 7.4",Km,52.6 µM
Cc1ccccc1/C=C1/SC(=O)NC1=O,BHK-21,"cell growth or viability, MTT",,,CC50,> 100 µM
COC(=O)C1CCN(C(=O)c2ccc(NCc3cnc4nc(N)nc(N)c4n3)cc2)CC1,CYP3A4,"enzyme activity, inhibitor, luciferase",,10 µM,inhibition,-13.4%
CCc1cc(/C(C)=N/OCc2ccc(C3CCCCC3)c(C(F)(F)F)c2)ccc1CN1CC(C(=O)O)C1,CYP3A4,"enzyme activity, inhibitor","human, liver microsomes","200 µM, 20 min, midazolam probe",inhibition,11.5%
